According to ChEMBL document CHEMBL1124631, “3-(aminoalkyl)-1,2,3,4-tetrahydro-5H-[1]benzopyrano[3,4-c] pyridin-5-ones as potential anticholinergic bronchodilators” (1989):

Legend:
Cavia porcellus = experiment: Methacholine challenge test was performed on guinea pigs by administration of compound at 25 mg/kg perorally; type: functional; conditions: route oral
How it was run: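 Hartley guinea pigs, six per treatment, dosed orally at 25 mg/kg 15 min before challenge. Exposed for 10 min to 0.1% methacholine chloride aerosol from two nebulizers in a closed chamber, air pressure 10 lb/in.². Time from aerosol onset to collapse recorded and averaged ± S.E.M. Non-collapsing animals removed at 10 min and scored 10.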

Canis familiaris [1] = organism: Canis familiaris; experiment: Compound dose for inhibiting dog cholinergic bronchoconstriction by 50% of control value.; type: functional; conditions: Canis lupus familiaris, Lung; read-out: ID50 (the source's name)
How it was run: (§1)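 Dogs with femoral vein cannulated; respiratory rate, heart rate and arterial pressure monitored. Bunolol 0.5 mg/kg iv given 30 min before pilocarpine nitrate infusion (0.2 mg/kg/h) to induce bronchospasm and salivation. Saliva collected from catheterized Wharton's duct every 5 min. Cumulative iv doses 1–10,000 μg/kg given every 5 min. ID50 by linear regression of log cumulative dose vs % inhibition. Mostly one dog per compound.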

Canis familiaris [2] = organism: Canis familiaris; experiment: Pulmonary selectivity measured as the ratio of salivation and bronchospasm; type: functional, Canis lupus familiaris, Bronchiole
How it was run: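 Pilocarpine-infused dog model measuring pulmonary resistance and salivary output under cumulative iv doses (1–10,000 μg/kg). ID50 for each response by log dose–response linear regression. Selectivity = ID50 for salivation inhibition divided by ID50 for bronchospasm inhibition. Most compounds tested in one dog.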

Canis familiaris [3] = organism: Canis familiaris; experiment: Inhibition of dog salivation by 50% of control value.; type: functional; conditions: Canis lupus familiaris; read-out: ID50 (the source's name); how it was run: as §1

Structure (SMILES)	Collapse time (Cavia porcellus) [min]	ED50 (Canis familiaris [1]) [mg/kg]	Ratio (Canis familiaris [2])	ED50 (Canis familiaris [3]) [mg/kg]
COc1cc2oc(=O)c3c(c2cc1OC)CCN(CCN1CC2CCC1CC2)C3	7.6	0.137	1	0.14
COc1ccc2c3c(c(=O)oc2c1)CN(CCN1CC2CCC1CC2)CC3	10	0.063	1.6	0.102
Cc1cc2oc(=O)c3c(c2cc1C)CCN(CC(C)N1CCCCC1)C3 (centres undefined)	7.7	0.3	3.9	1.16
CCOc1cc2oc(=O)c3c(c2cc1OCC)CCN(CC(C)N1CCCCC1)C3 (centres undefined)	10	0.126	1.5	0.194
COc1cc2oc(=O)c3c(c2cc1OC)CCN(CCN1CC2CCCC(C2)C1)C3	6.6	0.119	–	–
CCN(C)C(C)CN1CCc2c(c(=O)oc3cc(OC)c(OC)cc23)C1 (centres undefined)	6	0.135	0.82	0.111
CCCN(CC)C(C)CN1CCc2c(c(=O)oc3cc(OC)ccc23)C1 (centres undefined)	10	0.058	0.47	0.027
COc1ccc2c3c(c(=O)oc2c1)CN(CCN1CC2CCCC(C2)C1)CC3	7.3	1.03	0.15	0.154
COc1ccc2c3c(c(=O)oc2c1)CN(CCN1CC2CCC(CC2)C1)CC3	6	0.035	3	0.104
COc1cc2oc(=O)c3c(c2cc1OC)CCN(CC(C)N1CCOCC1)C3 (centres undefined)	10	–	–	–
CCCN(C)C(C)CN1CCc2c(c(=O)oc3cc(OC)ccc23)C1 (centres undefined)	10	0.073	1.2	0.084
COc1cc2oc(=O)c3c(c2cc1OC)CCN(CCN1CCCCCC1)C3	4	–	–	–
COc1cc2oc(=O)c3c(c2cc1OC)CCN(CCN1CCCCC1)C3	4.9	–	–	–
Cc1cc2oc(=O)c3c(c2cc1C)CCN(CCN1CC2CCC(CC2)C1)C3	5.1	0.372	0.6	0.223
O=c1oc2ccccc2c2c1CN(CCN1CC3CCC(CC3)C1)CC2	5.2	0.849	0.08	0.068
COc1ccc2c3c(c(=O)oc2c1)CN(CCN1CCOCC1)CC3	6.1	1.14	0.63	0.714
CCOc1cc2oc(=O)c3c(c2cc1OCC)CCN(CCN1CC2CCC(CC2)C1)C3	6.3	0.267	0.79	0.21
COc1ccc2c3c(c(=O)oc2c1)CN(CCN(C)C)CC3	1.9	–	–	–
Cc1ccc2c3c(c(=O)oc2c1)CN(CC(C)N(C)C)CC3 (centres undefined)	10	–	3.7	–
CCNC(C)CN1CCc2c(c(=O)oc3cc(OC)c(OC)cc23)C1 (centres undefined)	1.7	–	–	–

Structure (SMILES)	Collapse time (Cavia porcellus) [min]	ED50 (Canis familiaris [1]) [mg/kg]	Ratio (Canis familiaris [2])	ED50 (Canis familiaris [3]) [mg/kg]
CCCN(CC)C(C)CN1CCc2c(c(=O)oc3cc(OC)c(OC)cc23)C1 (centres undefined)	3.7	–	–	–
Cc1ccc2c3c(c(=O)oc2c1)CN(CC(C)N1CCCC1)CC3 (centres undefined)	8.7	0.1	2.3	0.226
COc1ccc2c3c(c(=O)oc2c1)CN(CCN1CCCC1)CC3	9.1	0.246	3	0.735
CCN(C)C(C)CN1CCc2c(c(=O)oc3cc(C)ccc23)C1 (centres undefined)	8.8	–	2.2	–
CCN(C)C(C)CN1CCc2c(c(=O)oc3cc(OC)ccc23)C1 (centres undefined)	9.1	0.015	1.5	0.023
COc1cc2oc(=O)c3c(c2cc1OC)CCN(CC(C)N1CCCC1)C3 (centres undefined)	10	0.017	1.4	0.023
COc1cc2oc(=O)c3c(c2cc1OC)CCN(CCN1CC2CCC(CC2)C1)C3	5	0.113	4.7	0.53
COc1cc2oc(=O)c3c(c2cc1OC)CCN(CC(C)N1CCCCCC1)C3 (centres undefined)	1.7	–	–	–
CCNC(C)CN1CCc2c(c(=O)oc3ccccc23)C1 (centres undefined)	10	–	5.9	–
Cc1cc2oc(=O)c3c(c2cc1C)CCN(CC(C)N1CCCC1)C3 (centres undefined)	8.2	0.315	2.2	0.699
CCOc1cc2oc(=O)c3c(c2cc1OCC)CCN(CC(C)N1CCCC1)C3 (centres undefined)	9.4	0.099	1.6	0.163
CCN(CC)C(C)CN1CCc2c(c(=O)oc3cc(OC)c(OC)cc23)C1 (centres undefined)	7.8	–	3.5	–
COc1ccc2c3c(c(=O)oc2c1)CN(CCN1CCCCCC1)CC3	8	0.223	1.8	0.398
CCNC(C)CN1CCc2c(c(=O)oc3cc(OC)ccc23)C1 (centres undefined)	7.5	0.086	2.6	0.227
CCCN(C)C(C)CN1CCc2c(c(=O)oc3cc(C)ccc23)C1 (centres undefined)	5.4	0.192	1.6	0.304
CCN(CC)C(C)CN1CCc2c(c(=O)oc3cc(C)ccc23)C1 (centres undefined)	6.6	–	4.6	–
CCCN(CCC)CCN1CCc2c(c(=O)oc3cc(OC)ccc23)C1	7	0.428	2	0.855
COc1ccc2c3c(c(=O)oc2c1)CN(CCN1CCCCC1)CC3	9.5	0.205	0.69	0.141
COc1cc2oc(=O)c3c(c2cc1OC)CCN(CCN1C(C)(C)CCCC1(C)C)C3	2.8	–	–	–
COc1cc2oc(=O)c3c(c2cc1OC)CCN(CC(C)N(C)C)C3 (centres undefined)	5.2	–	4.5	–

Structure (SMILES)	Collapse time (Cavia porcellus) [min]	ED50 (Canis familiaris [1]) [mg/kg]	Ratio (Canis familiaris [2])	ED50 (Canis familiaris [3]) [mg/kg]
COc1ccc2c3c(c(=O)oc2c1)CN(CC(C)N(C)C)CC3 (centres undefined)	10	0.025	1.1	0.027
CC(C)c1ccc2c3c(c(=O)oc2c1)CN(CCN1CC2CCC(CC2)C1)CC3	6.2	0.209	0.61	0.128
Cc1ccc2c3c(c(=O)oc2c1)CN(CCN1CC2CCC(CC2)C1)CC3	5	0.235	1.9	0.452
CCCN(CC)C(C)CN1CCc2c(c(=O)oc3cc(C)ccc23)C1 (centres undefined)	7.6	0.116	1.6	0.182
COc1cc2oc(=O)c3c(c2cc1OC)CCN(CC(C)N1CCCCC1)C3 (centres undefined)	10	0.129	1.3	0.168
CC(CN1CCc2c(c(=O)oc3ccccc23)C1)N1CCCC1 (centres undefined)	10	0.088	2.2	0.19
CCNC(C)CN1CCc2c(c(=O)oc3cc(C)ccc23)C1 (centres undefined)	10	0.627	0.36	0.225
CCN(CC)C(C)CN1CCc2c(c(=O)oc3cc(OC)ccc23)C1 (centres undefined)	10	0.038	1.2	0.046
CCCN(CC)C(C)CN1CCc2c(c(=O)oc3ccccc23)C1 (centres undefined)	6.4	1.11	0.88	0.97
CCN(CC)C(C)CN1CCc2c(c(=O)oc3ccccc23)C1 (centres undefined)	10	–	6.9	–
CCN(CC)CCN1CCc2c(c(=O)oc3cc(OC)ccc23)C1	8	0.394	0.4	0.158
Cc1ccc2c3c(c(=O)oc2c1)CN(CC(C)N1CCCCC1)CC3 (centres undefined)	9.7	0.04	2.7	0.108
CCc1ccc2c3c(c(=O)oc2c1)CN(CCN1CC2CCC(CC2)C1)CC3	6.8	0.074	0.55	0.041
CCCN(C)C(C)CN1CCc2c(c(=O)oc3cc(OC)c(OC)cc23)C1 (centres undefined)	2.5	–	–	–
CC(CN1CCc2c(c(=O)oc3ccccc23)C1)N(C)C (centres undefined)	10	–	21.6	–
CC(CN1CCc2c(c(=O)oc3ccccc23)C1)N1CCCCC1 (centres undefined)	10	0.038	5.8	0.219
COc1cc2oc(=O)c3c(c2cc1OC)CCN(CCCN1CCCCC1)C3	1.6	–	–	–
CCN1CCCC1CN1CCc2c(c(=O)oc3cc(OC)c(OC)cc23)C1.Cl.Cl (centres undefined)	2.8	–	–	–
CN1[C@@H]2CC[C@H]1C[C@@H](OC(=O)C(CO)c1ccccc1)C2 (some centres undefined) [ATROPINE]	–	0.007	0.46	0.0032
